# Measured values as given in ChEMBL document CHEMBL4406821, “Novel dual inhibitors targeting CDK4 and VEGFR2 synergistically suppressed cancer progression and angiogenesis” (Eur J Med Chem, 2019).
# Activity calls are given as the source filed them. The rule behind the calls is not given here.
# Legend:
# [1] = target: Mitogen-activated protein kinase kinase kinase 20 (Homo sapiens) (UniProt Q9NYL2); assay: Inhibition of recombinant human full length ZAK at 1 uM using MBP as substrate incubated for 40 mins in presence of [gamma-33P]-ATP by scintillation counting method relative to control
# [2] = VRT (0 to t) in Sprague-Dawley rat at 10 mg/kg, iv by HPLC-MS analysis; assay type: ADME, organism-based; details: in vivo
# [3] = test system: Mus musculus; assay: Antiangiogenic activity in Matrigel plug angiogenic BALB/c mouse assessed as reduction in blood vessel formation at 10 to 20 mg/kg, sc measured after 10 days by Matrigel plug assay; assay type: functional, organism-based
# In short: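 Balb/c mice, 5 weeks old, were injected subcutaneously with 750 µL of a 2:1 mix of growth factor-reduced Matrigel and compound (10 or 20 mg/kg) or vehicle. Plugs were harvested after 10 days and the subcutaneous vessels photographed.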
# [4] = target: Serine/threonine-protein kinase MRCK alpha (Homo sapiens) (UniProt Q5VT25); assay: Inhibition of recombinant human MRCKalpha (1 to 473 residues) at 1 uM using KKRNRTLTV as substrate incubated for 40 mins in presence of [gamma-33P]-ATP by scintillation counting method relative to control
# [5] = target: Protein kinase C eta type (Homo sapiens) (UniProt P24723); assay: Inhibition of recombinant human full length PKCeta (2 to end residues) at 1 uM using ERMRPRKRQGSVRRRV as substrate incubated for 40 mins in presence of [gamma-33P]-ATP by scintillation counting method relative to control
# [6] = target: ALK tyrosine kinase receptor (Homo sapiens) (UniProt Q9UM73); assay: Inhibition of recombinant human ALK (1058 to end residues) at 1 uM using KKKSPGEYVNIEF as substrate incubated for 40 mins in presence of [gamma-33P]-ATP by scintillation counting method relative to control
# In short: (§1)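 Kinase panel profiling at 1 μM performed by Eurofins KinaseProfiler; percent inhibition reported as mean of two independent experiments.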
# [7] = test system: Tyrosine-protein kinase BTK (Homo sapiens), Q06187 [R28H]; assay: Inhibition of recombinant full length human BTK R28H mutant at 1 uM using LSNLYHQGKFLQT as substrate incubated for 40 mins in presence of [gamma-33P]-ATP by scintillation counting method relative to control
# In short: (§2)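 Tested at a single 1 uM in an outsourced commercial kinase-profiling panel, read as percent inhibition. Each value is the mean of two independent experiments.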
# [8] = test system: HeLa; assay: Induction of apoptosis in human HeLa cells assessed as decrease in Bcl2 expression at 40 to 80 nM incubated for 48 hrs by Western blot analysis; assay type: functional, cell-based
# In short: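 Cells were treated for 48 h, washed three times with PBS, and lysed in RIPA buffer. Immunoblots used anti-Rb, anti-phospho-Rb, anti-Ki67 and anti-Bcl-2 (each 1:1000), with β-actin as loading control.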
# [9] = Toxicity in BALB/c mouse assessed as effect on blood parameter by measuring eosinophils content at 40 mg/kg, po administered once two days for 4 times by hematology analyzer; details: in vivo
# [10] = target: SRSF protein kinase 3 (Homo sapiens) (UniProt Q9UPE1); assay: Inhibition of recombinant human full length MSSK1 at 1 uM using ERMRPRKRQGSVRRRV as substrate incubated for 40 mins in presence of [gamma-33P]-ATP by scintillation counting method relative to control
# [11] = Toxicity in NOD/SCID BALB/c mouse xenografted with human SiHa cells assessed as toxic effects in heart at 40 mg/kg, po administered for 48 hrs by hematoxylin and eosin staining method; assay type: organism-based; details: in vivo
# [12] = target: Ephrin type-A receptor 7 (Homo sapiens) (UniProt Q15375); assay: Inhibition of recombinant human EPhA7 (613 to 909 residues) at 1 uM using KTFCGTPEYLAPEVRREPRILSEEEQEMFRDFDYIADWC as substrate incubated for 40 mins in presence of [gamma-33P]-ATP by scintillation counting method relative to control
# [13] = target: Mitogen-activated protein kinase 1 (Homo sapiens) (UniProt P28482); assay: Inhibition of recombinant human full length MAPK2 at 1 uM using myelin basic protein as substrate incubated for 40 mins in presence of [gamma-33P]-ATP by scintillation counting method relative to control; in short: as §2
# [14] = target: Ephrin type-A receptor 8 (Homo sapiens) (UniProt P29322); assay: Inhibition of recombinant human EPhA8 (615 to 911 residues) at 1 uM using KTFCGTPEYLAPEVRREPRILSEEEQEMFRDFDYIADWC as substrate incubated for 40 mins in presence of [gamma-33P]-ATP by scintillation counting method relative to control
# [15] = target: Serine/threonine-protein kinase Nek1 (Homo sapiens) (UniProt Q96PY6); assay: Inhibition of recombinant human NEK1 (1 to 505 residues) at 1 uM using RLGRDKYKTLRQIRQ as substrate incubated for 40 mins in presence of [gamma-33P]-ATP by scintillation counting method relative to control
# [16] = target: PI3K p110 beta/p85 alpha (Homo sapiens) (UniProt P27986+P42338); assay: Inhibition of recombinant human full length PI3K p110beta/p85alpha at 1 uM using phosphatidylinositol-4, 5-bisphosphate as substrate incubated for 40 mins in presence of [gamma-33P]-ATP by scintillation counting method relative to control; assay type: protein-complex assay
# [17] = target: Serine/threonine-protein kinase PLK1 (Homo sapiens) (UniProt P53350); assay: Inhibition of recombinant human full length PLK1 at 1 uM using casein as substrate incubated for 40 mins in presence of [gamma-33P]-ATP by scintillation counting method relative to control
# [18] = target: Serine/threonine-protein kinase B-raf (Homo sapiens) (UniProt P15056); assay: Inhibition of recombinant human B-Raf (416 to end residues) at 1 uM using myelin as substrate incubated for 40 mins in presence of [gamma-33P]-ATP by scintillation counting method relative to control; in short: as §1
# [19] = target: Tyrosine-protein kinase CSK (Homo sapiens) (UniProt P41240); assay: Inhibition of recombinant full length human CSK at 1 uM using poly(Glu, Tyr) 4:1 as substrate incubated for 40 mins in presence of [gamma-33P]-ATP by scintillation counting method relative to control; in short: as §2
# [20] = test system: T47D; assay: Antiproliferative activity against human T47D cells assessed as reduction in cell viability at 40 nM incubated for 48 hrs by EdU staining based laser scanning confocal microscopy; assay type: functional
# In short: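 Cells, 5×10^4, were seeded in 24-well plates and treated for 48 h. They were then labeled using an EdU Apollo 488 imaging kit with Hoechst 33342 nuclear stain and imaged by laser scanning confocal microscopy. Percent EdU-positive cells = EdU-positive/Hoechst-stained × 100%.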
# [21] = test system: SiHa; assay: Induction of cell cycle arrest in human SiHa cells assessed as accumulation in G2/M phase at 80 nM incubated for 36 hrs by propidium iodide staining based flow cytometry; assay type: functional
# In short: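 Cells were treated with graded concentrations for 36 h, then fixed overnight in 70% ice-cold ethanol at 4°C and resuspended in PBS. Staining used 50 µg/ml PI plus 5 µg/ml RNase at 37°C for 30 min. DNA content was analysed by FACS to give G0/G1, S and G2/M fractions.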
# Sequence of Serine/threonine-protein kinase MRCK alpha (Homo sapiens) (Q5VT25 whole entry, the tested form may be a part): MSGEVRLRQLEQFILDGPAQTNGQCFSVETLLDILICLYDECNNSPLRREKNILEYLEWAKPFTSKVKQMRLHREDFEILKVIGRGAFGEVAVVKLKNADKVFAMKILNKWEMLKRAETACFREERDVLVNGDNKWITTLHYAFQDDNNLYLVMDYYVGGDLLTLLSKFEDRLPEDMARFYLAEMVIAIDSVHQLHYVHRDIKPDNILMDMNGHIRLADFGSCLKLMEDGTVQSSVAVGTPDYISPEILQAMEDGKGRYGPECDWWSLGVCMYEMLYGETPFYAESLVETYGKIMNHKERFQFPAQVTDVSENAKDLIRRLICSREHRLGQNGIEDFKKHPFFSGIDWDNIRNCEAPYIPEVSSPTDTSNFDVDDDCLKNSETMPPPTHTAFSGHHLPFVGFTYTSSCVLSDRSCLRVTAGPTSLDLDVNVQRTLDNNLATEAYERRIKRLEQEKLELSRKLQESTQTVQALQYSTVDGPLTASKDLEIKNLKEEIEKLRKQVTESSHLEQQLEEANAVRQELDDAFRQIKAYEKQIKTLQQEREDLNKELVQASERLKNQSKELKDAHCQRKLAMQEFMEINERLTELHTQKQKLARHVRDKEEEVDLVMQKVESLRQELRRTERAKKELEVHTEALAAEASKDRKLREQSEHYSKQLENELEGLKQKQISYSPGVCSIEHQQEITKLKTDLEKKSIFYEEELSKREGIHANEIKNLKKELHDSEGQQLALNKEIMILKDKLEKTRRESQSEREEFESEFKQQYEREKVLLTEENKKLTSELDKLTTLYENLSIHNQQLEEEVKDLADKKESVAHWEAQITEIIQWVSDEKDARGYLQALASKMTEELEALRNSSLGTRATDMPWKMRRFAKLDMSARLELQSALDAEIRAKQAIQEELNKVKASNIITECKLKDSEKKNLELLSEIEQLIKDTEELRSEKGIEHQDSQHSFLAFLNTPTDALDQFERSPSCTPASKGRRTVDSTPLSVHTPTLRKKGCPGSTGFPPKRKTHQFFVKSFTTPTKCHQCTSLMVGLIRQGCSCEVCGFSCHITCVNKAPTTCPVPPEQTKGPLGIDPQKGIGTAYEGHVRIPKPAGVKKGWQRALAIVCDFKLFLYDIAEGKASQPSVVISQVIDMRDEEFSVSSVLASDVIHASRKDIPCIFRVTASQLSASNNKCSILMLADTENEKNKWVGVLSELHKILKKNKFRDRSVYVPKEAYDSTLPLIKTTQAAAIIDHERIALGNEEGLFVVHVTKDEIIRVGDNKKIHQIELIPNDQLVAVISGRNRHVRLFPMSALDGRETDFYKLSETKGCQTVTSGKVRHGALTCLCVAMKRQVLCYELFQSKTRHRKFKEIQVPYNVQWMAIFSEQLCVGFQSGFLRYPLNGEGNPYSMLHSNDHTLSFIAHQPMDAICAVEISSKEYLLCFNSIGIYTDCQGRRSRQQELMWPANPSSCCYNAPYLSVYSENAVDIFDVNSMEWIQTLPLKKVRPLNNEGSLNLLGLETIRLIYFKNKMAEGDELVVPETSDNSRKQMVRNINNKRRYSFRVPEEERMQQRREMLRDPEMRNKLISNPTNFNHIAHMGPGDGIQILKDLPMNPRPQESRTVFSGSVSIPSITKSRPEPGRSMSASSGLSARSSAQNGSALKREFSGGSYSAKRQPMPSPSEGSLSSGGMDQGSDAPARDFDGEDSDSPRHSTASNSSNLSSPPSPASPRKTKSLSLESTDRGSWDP
# Sequence of Mitogen-activated protein kinase kinase kinase 20 (Homo sapiens) (Q9NYL2 2-800 limits assumed): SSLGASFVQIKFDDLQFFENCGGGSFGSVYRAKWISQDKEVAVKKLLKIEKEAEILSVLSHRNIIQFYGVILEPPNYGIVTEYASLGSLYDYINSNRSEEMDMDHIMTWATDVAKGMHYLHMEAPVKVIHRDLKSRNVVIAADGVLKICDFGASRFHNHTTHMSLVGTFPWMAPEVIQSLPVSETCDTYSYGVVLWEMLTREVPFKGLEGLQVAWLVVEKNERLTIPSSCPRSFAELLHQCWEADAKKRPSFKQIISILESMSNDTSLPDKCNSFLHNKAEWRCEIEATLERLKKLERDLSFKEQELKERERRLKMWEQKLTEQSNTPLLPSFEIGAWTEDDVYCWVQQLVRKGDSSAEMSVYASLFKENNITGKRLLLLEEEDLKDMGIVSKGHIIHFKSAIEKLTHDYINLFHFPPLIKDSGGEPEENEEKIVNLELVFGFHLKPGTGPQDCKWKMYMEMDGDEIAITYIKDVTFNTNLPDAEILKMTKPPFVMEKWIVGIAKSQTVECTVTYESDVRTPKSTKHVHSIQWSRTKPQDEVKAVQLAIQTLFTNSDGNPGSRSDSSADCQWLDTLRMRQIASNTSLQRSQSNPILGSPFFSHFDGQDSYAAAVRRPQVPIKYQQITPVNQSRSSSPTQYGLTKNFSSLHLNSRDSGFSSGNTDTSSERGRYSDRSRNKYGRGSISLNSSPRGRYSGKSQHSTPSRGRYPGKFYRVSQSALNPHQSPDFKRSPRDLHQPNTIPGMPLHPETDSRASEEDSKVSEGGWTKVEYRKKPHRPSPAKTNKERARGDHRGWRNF
# Sequence of Serine/threonine-protein kinase B-raf (Homo sapiens) (P15056 whole entry): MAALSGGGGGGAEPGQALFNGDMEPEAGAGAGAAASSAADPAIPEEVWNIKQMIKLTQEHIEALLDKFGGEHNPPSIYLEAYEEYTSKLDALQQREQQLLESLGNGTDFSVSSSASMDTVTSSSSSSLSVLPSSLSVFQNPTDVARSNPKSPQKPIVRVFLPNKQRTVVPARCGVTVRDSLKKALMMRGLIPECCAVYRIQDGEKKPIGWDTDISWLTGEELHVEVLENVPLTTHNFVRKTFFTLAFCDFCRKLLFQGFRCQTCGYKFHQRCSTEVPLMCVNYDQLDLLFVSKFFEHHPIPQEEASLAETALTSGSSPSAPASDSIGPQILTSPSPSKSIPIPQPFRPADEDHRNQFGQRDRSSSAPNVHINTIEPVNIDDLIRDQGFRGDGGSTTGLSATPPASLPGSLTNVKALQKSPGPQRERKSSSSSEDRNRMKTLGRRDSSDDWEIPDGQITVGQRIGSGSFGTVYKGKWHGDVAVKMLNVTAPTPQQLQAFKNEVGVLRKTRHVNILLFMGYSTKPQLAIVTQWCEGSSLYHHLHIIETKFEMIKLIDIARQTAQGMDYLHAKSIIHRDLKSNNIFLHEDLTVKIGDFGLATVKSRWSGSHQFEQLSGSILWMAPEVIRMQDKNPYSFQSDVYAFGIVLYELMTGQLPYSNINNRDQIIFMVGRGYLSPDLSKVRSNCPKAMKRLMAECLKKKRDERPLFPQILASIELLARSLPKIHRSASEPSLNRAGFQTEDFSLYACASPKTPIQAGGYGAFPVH
# Sequence of Protein kinase C eta type (Homo sapiens) (P24723 whole entry): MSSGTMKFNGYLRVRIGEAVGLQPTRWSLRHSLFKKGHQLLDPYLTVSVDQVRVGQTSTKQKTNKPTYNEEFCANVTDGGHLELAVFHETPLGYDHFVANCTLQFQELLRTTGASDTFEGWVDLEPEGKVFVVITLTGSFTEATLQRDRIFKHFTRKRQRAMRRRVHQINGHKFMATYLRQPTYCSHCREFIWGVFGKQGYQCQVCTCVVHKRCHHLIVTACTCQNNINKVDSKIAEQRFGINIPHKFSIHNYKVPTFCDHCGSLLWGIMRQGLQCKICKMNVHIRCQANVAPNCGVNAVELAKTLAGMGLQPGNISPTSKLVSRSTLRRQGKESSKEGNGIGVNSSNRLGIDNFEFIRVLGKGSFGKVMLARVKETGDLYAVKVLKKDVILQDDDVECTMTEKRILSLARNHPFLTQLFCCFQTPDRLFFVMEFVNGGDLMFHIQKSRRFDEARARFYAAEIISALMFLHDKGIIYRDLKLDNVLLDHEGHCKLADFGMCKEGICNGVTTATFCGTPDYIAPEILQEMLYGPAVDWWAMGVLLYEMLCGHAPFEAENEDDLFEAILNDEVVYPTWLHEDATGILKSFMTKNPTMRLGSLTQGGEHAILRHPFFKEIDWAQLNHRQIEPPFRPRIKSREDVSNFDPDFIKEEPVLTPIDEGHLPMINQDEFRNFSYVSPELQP
# Sequence of Tyrosine-protein kinase BTK (Homo sapiens), Q06187 [R28H] (Q06187 whole entry R28H): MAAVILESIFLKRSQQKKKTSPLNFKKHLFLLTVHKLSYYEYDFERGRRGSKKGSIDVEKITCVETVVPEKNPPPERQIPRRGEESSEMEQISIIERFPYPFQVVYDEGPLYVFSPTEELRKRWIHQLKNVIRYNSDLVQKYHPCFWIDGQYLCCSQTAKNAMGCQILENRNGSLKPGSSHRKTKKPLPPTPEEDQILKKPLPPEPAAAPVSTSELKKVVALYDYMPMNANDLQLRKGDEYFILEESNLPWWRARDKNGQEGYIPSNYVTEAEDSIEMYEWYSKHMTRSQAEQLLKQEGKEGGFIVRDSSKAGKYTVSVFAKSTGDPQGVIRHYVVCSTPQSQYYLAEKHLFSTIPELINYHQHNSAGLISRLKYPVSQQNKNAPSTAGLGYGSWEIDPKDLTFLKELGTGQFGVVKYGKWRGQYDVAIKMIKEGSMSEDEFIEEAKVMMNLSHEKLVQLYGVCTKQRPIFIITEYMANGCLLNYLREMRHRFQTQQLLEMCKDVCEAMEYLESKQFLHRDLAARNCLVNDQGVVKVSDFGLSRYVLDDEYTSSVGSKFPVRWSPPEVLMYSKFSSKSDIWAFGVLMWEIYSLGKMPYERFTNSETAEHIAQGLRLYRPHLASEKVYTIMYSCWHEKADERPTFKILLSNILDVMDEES
# Sequence of Mitogen-activated protein kinase 1 (Homo sapiens) (P28482 whole entry, the tested form may be a part): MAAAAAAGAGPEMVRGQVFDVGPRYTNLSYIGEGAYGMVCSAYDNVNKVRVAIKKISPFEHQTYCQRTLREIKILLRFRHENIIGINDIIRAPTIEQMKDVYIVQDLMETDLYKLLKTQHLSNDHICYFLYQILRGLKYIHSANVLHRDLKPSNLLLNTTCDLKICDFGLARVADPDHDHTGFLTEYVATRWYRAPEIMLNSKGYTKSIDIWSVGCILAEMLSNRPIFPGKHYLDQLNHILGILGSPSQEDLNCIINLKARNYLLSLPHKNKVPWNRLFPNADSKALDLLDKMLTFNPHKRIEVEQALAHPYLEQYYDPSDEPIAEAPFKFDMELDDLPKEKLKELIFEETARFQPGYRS
structure (smiles),measurement,setting,value
Cc1ccc(NC(=O)C2(C(=O)Nc3ccc(Nc4ncc(F)c(-c5cc(F)c6nc(C)n(C(C)C)c6c5)n4)cc3)CC2)cc1,inhibition,[1],14%
same,VRT(t),[2],2 h
same,inhibition,[3],Active
same,inhibition,[4],21%
same,inhibition,[5],17%
same,inhibition,[6],18%
same,inhibition,[7],0%
same,Activity,[8],Active
same,Activity,[9],Non-Toxic
same,inhibition,[10],2%
same,Activity,[11],Non-Toxic
same,inhibition,[12],81%
same,inhibition,[13],0%
same,inhibition,[14],15%
same,inhibition,[15],72%
same,inhibition,[16],12%
same,inhibition,[17],23%
same,inhibition,[18],32%
same,inhibition,[19],0%
COc1cc2nccc(Oc3ccc(NC(=O)C4(C(=O)Nc5ccc(F)cc5)CC4)cc3)c2cc1OC [CABOZANTINIB],inhibition,[20],Active
same,Activity,[21],Active
